Reference: ChEMBL document CHEMBL4364314, “Design, synthesis and biological evaluation of 6-deoxy O-spiroketal C-arylglucosides as novel renal sodium-dependent glucose cotransporter 2 (SGLT2) inhibitors for the treatment of type 2 diabetes” (Eur J Med Chem, 2019)

Experiments:
[1] = molecular target: T1, Sodium/glucose cotransporter 1 (Homo sapiens, UniProt P13866); test: Inhibition of human full length SGLT1 expressed in NIH3T3 cells measured after 1 hr in presence of [14C]-methyl-alpha -D-glucopyranoside by scintillation counter method; type: cell-based
T1 sequence (P13866 whole entry): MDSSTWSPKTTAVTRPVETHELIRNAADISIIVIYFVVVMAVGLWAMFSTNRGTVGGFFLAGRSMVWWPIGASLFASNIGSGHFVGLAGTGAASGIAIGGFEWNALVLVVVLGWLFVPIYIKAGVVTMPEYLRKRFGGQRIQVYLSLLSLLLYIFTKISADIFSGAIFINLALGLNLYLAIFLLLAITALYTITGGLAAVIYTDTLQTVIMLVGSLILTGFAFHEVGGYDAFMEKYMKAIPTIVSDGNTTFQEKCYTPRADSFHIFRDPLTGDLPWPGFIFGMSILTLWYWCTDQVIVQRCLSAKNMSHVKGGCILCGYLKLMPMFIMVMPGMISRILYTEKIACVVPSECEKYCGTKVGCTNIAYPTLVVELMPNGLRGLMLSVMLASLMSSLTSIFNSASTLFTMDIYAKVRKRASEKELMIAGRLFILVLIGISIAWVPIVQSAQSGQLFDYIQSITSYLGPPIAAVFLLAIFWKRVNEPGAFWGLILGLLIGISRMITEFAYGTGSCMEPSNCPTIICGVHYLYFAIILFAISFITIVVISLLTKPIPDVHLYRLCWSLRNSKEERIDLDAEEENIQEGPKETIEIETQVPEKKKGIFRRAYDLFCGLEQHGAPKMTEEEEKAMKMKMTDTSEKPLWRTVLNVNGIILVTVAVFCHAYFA
Method in brief: (§1)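 Stable NIH3T3 lines from retroviral transduction of full-length hSGLT1 or hSGLT2 (pBABE-puro, 8 µg/mL polybrene, puromycin 2 µg/mL selection for 2 weeks). Cells plated 2 days ahead, 2 mmol/L sodium butyrate added day 2. Read by scintillation counting. Compound-free buffer served as negative control, sodium-free N-methyl-glucamine buffer as blank.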

Homo sapiens = species: Homo sapiens; test: Selectivity ratio of IC50 for human full length SGLT1 to IC50 for human full length SGLT2
Method in brief: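 Ratio of IC50 at hSGLT1 to IC50 at hSGLT2, both from the [14C]methyl-α-D-glucopyranoside uptake assay in stably transfected NIH3T3 cells.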

[2] = molecular target: T2, Sodium/glucose cotransporter 2 (Homo sapiens, UniProt P31639); test: Inhibition of human full length SGLT2 expressed in NIH3T3 cells measured after 1 hr in presence of [14C]-methyl-alpha -D-glucopyranoside by scintillation counter method; type: cell-based; method in brief: as §1
T2 sequence (P31639 whole entry): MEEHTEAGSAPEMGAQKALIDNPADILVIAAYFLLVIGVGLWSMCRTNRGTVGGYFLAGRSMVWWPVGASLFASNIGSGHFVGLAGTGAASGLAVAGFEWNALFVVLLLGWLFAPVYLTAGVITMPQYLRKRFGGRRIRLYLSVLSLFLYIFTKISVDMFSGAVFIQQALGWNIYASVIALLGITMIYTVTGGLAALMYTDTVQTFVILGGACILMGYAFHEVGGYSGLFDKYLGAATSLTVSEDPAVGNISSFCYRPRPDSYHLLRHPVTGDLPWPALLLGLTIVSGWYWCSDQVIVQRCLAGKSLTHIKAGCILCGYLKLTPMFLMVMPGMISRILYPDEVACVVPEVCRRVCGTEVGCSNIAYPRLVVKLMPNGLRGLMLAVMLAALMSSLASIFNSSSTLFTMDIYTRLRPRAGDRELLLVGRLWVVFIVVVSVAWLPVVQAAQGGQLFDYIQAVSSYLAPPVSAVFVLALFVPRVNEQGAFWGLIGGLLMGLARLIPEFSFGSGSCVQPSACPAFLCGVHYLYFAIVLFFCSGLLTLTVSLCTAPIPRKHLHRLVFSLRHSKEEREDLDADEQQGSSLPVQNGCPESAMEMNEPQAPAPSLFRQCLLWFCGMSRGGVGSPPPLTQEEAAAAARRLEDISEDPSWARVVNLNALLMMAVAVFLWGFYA

Rattus norvegicus [3] = test: Effect on urine glucose excretion in Sprague-Dawley rat 1 mg/kg, po administered as single dose measured after 24 hrs assessed per 100 grams (reference value: 0.51 +/- 0.40 mg); type: functional
Rattus norvegicus [4] = test: Effect on urinary volume in Sprague-Dawley rat at 1 mg/kg, po administered as single dose measured after 24 hrs (reference value: 24.17 +/- 7.11 mL); type: ADME, organism-based; conditions: in vivo
Mus musculus [5] = test: Effect on urine glucose excretion in C57BL/6J mouse at 1 mg/kg, po administered as single dose measured after 24 hrs assessed per 100 grams (reference value: 0.84 +/- 0.40 mg ); type: functional
Mus musculus [6] = test: Effect on urine glucose concentration in C57BL/6J mouse at 1 mg/kg, po administered as single dose measured after 24 hrs by glucose oxidase method (reference value: 0.74 +/- 0.14 mmol/L); type: functional
Rattus norvegicus [7] = test: Effect on urine glucose concentration in Sprague-Dawley rat at 1 mg/kg, po administered as single dose measured after 24 hrs by glucose oxidase method (reference value: 0.28 +/- 0.16 mmol/L); type: functional
Mus musculus [8] = test: Effect on urinary volume in C57BL/6J mouse at 1 mg/kg, po administered as single dose measured after 24 hrs (reference value: 1.24 +/- 0.45 mL); type: ADME, organism-based; conditions: in vivo
[9] = molecular target: T3, Sodium/glucose cotransporter 2 (Homo sapiens) (UniProt P31639); test: Binding affinity to human SGLT2 assessed as dissociation half-life
T3 sequence (whole entry): T2 sequence (P31639 whole entry)

| IC50 [1] [nM] | Ratio IC50 (Homo sapiens) | IC50 [2] [nM] | Compound | also measured |
| --- | --- | --- | --- | --- |
| 4800 | 71 | 67.5 | CCOCCc1ccc(Cc2cc3c(cc2Cl)CO[C@]32O[C@H](C)[C@@H](O)[C@H](O)[C@H]2O)s1 |  |
|  |  | > 100 | Cc1ccc(Cc2ccc3c(c2)[C@]2(OC3)O[C@H](C)[C@@H](O)[C@H](O)[C@H]2O)cc1 |  |
|  |  | > 100 | CCOc1ccc(Cc2ccc3c(c2)[C@]2(OC3)O[C@H](C)[C@@H](O)[C@H](O)[C@H]2O)cc1 |  |
|  |  | > 100 | C[C@H]1O[C@]2(OCc3ccc(Cc4ccc(-c5ccc(F)cc5)s4)cc32)[C@H](O)[C@@H](O)[C@@H]1O |  |
| 2000 | 81 |  | C[C@H]1O[C@]2(OCc3cc(Cl)c(Cc4cc5ccccc5s4)cc32)[C@H](O)[C@@H](O)[C@@H]1O |  |
|  |  | > 100 | Cc1ccc(Cc2ccc3c(c2)[C@]2(OC3)O[C@H](C)[C@@H](O)[C@H](O)[C@H]2O)s1 |  |
| 400 | 13 |  | CCc1ccc(Cc2cc3c(cc2Cl)CO[C@]32O[C@H](C)[C@@H](O)[C@H](O)[C@H]2O)cc1 |  |
|  |  | > 100 | C[C@H]1O[C@]2(OCc3ccc(Cc4cc5ccccc5s4)cc32)[C@H](O)[C@@H](O)[C@@H]1O |  |
|  |  | > 100 | C[C@H]1O[C@]2(OCc3ccc(Cc4ccc5ccccc5c4)cc32)[C@H](O)[C@@H](O)[C@@H]1O |  |
|  |  | > 100 | CCCc1ccc(Cc2ccc3c(c2)[C@]2(OC3)O[C@H](C)[C@@H](O)[C@H](O)[C@H]2O)s1 |  |
|  |  | > 100 | C[C@H]1O[C@]2(OCc3ccc(Cc4ccc(-c5ccccn5)s4)cc32)[C@H](O)[C@@H](O)[C@@H]1O |  |
| 2200 | 47 | 47.2 | C[C@H]1O[C@]2(OCc3cc(Cl)c(Cc4ccc(CO)s4)cc32)[C@H](O)[C@@H](O)[C@@H]1O |  |
|  |  | > 100 | C[C@H]1O[C@]2(OCc3cc(Cl)c(Cc4ccc(-c5ccc(F)cc5)s4)cc32)[C@H](O)[C@@H](O)[C@@H]1O |  |
|  |  | > 100 | C[C@H]1O[C@]2(OCc3ccc(Cc4ccc(-c5ccccc5)s4)cc32)[C@H](O)[C@@H](O)[C@@H]1O |  |
| 400 | 46 | 8.5 | Cc1ccc(Cc2cc3c(cc2Cl)CO[C@]32O[C@H](C)[C@@H](O)[C@H](O)[C@H]2O)s1 |  |
| 5000 | 117 | 42.3 | CCCOCCc1ccc(Cc2cc3c(cc2Cl)CO[C@]32O[C@H](C)[C@@H](O)[C@H](O)[C@H]2O)s1 |  |
|  |  |  | CCc1ccc(Cc2ccc3c(c2)[C@]2(OC3)O[C@H](CO)[C@@H](O)[C@H](O)[C@H]2O)cc1.O [TOFOGLIFLOZIN] | Activity (Rattus norvegicus [3]): 73.68 mg; Activity (Rattus norvegicus [4]): 26.5 mL; Activity (Mus musculus [5]): 48.85 mg; Activity (Mus musculus [6]): 56.27 mmol/L; Activity (Rattus norvegicus [7]): 43.67 mmol/L; Activity (Mus musculus [8]): 1.3 mL |

| IC50 [1] [nM] | Ratio IC50 (Homo sapiens) | IC50 [2] [nM] | Compound | also measured |
| --- | --- | --- | --- | --- |
|  |  | > 100 | CCc1ccc(Cc2ccc3c(c2)[C@]2(OC3)O[C@H](C)[C@@H](O)[C@H](O)[C@H]2O)s1 |  |
| 3600 | 70 | 51.3 | C[C@H]1O[C@]2(OCc3cc(Cl)c(Cc4ccc(C=O)s4)cc32)[C@H](O)[C@@H](O)[C@@H]1O |  |
|  | 988 | 26.2 | CCc1ccc(Cc2cc3c(cc2F)CO[C@]32O[C@H](C)[C@@H](O)[C@H](O)[C@H]2O)s1 |  |
| 4700 | 68 | 69.4 | COCCc1ccc(Cc2cc3c(cc2Cl)CO[C@]32O[C@H](C)[C@@H](O)[C@H](O)[C@H]2O)s1 |  |
| 3000 | 58 | 51.5 | COC(=O)c1ccc(Cc2cc3c(cc2Cl)CO[C@]32O[C@H](C)[C@@H](O)[C@H](O)[C@H]2O)s1 |  |
|  | 351 |  | CCc1ccc(Cc2ccc3c(c2)[C@]2(OC3)O[C@H](C)[C@@H](O)[C@H](O)[C@H]2O)cc1 |  |
| 500 | 60 | 8.8 | CCOc1ccc(Cc2cc3c(cc2Cl)CO[C@]32O[C@H](C)[C@@H](O)[C@H](O)[C@H]2O)cc1 |  |
|  |  |  | CCOc1ccc(Cc2cc([C@@H]3S[C@H](CO)[C@@H](O)[C@H](O)[C@H]3O)c(OC)cc2C)cc1 | T1/2 [9]: 7 h |
|  |  | > 100 | COc1ccc(Cc2ccc3c(c2)[C@]2(OC3)O[C@H](C)[C@@H](O)[C@H](O)[C@H]2O)cc1 |  |
| 6400 | 151 | 42.4 | COC(=O)Cc1ccc(Cc2cc3c(cc2Cl)CO[C@]32O[C@H](C)[C@@H](O)[C@H](O)[C@H]2O)s1 |  |
|  |  | > 100 | CCCc1ccc(Cc2ccc3c(c2)[C@]2(OC3)O[C@H](C)[C@@H](O)[C@H](O)[C@H]2O)cc1 |  |
| 500 | 30 | 15.9 | C[C@H]1O[C@]2(OCc3cc(Cl)c(Cc4ccc(Cl)s4)cc32)[C@H](O)[C@@H](O)[C@@H]1O |  |
|  |  | > 100 | C[C@H]1O[C@]2(OCc3ccc(Cc4ccc(Cl)s4)cc32)[C@H](O)[C@@H](O)[C@@H]1O |  |
|  |  | > 100 | C[C@H]1O[C@]2(OCc3ccc(Cc4cc5ccccc5o4)cc32)[C@H](O)[C@@H](O)[C@@H]1O |  |
|  |  | > 100 | CC(C)c1ccc(Cc2ccc3c(c2)[C@]2(OC3)O[C@H](C)[C@@H](O)[C@H](O)[C@H]2O)cc1 |  |
|  |  |  | OC[C@H]1O[C@@H](c2ccc(Cl)c(Cc3ccc(O[C@H]4CCOC4)cc3)c2)[C@H](O)[C@@H](O)[C@@H]1O | T1/2 [9]: 1 h |
